According to ChEMBL document CHEMBL2321812 (J Med Chem, 2013):
The source made the active and inactive calls. The calls are words filed in the database; no cut-off is given here.

Key:
[1] = molecular target: Cytochrome P450 3A4 (Homo sapiens, UniProt P08684); test: Inhibition of CYP3A4 (unknown origin)
[2] = Cmax in female ICR mouse at 5 mg/kg, ip; assay type: ADME, organism-based; design: dose 5 mg/kg, route intraperitoneal; details: in vivo
How it was run: (§1)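 Male and female ICR mice (18.2-26.0 g) got 5 mg/kg i.p. in 5% DMSO/50% PEG400/45% saline. Terminal cardiac blood was drawn after CO2 euthanasia at 5, 15, 30 min and 1, 2, 4, 8, 24 h.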

[3] = molecular target: Poly [ADP-ribose] polymerase 1 (Homo sapiens) (UniProt P09874); test: Inhibition of PARP1 (unknown origin) up to 20 uM by NAD+-dependent autopoly(ADP ribosyl)lation assay
How it was run: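 PARP1 was tested with a chemiluminescent poly(ADP-ribosyl)ation assay kit over a range of concentrations. Each point was run in duplicate and the experiment was done twice. Luminescence was read and IC50 was fitted to a Langmuir binding isotherm.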

[4] = Bioavailability in female ICR mouse measured from AUC (0 to infinity) at 5 mg/kg, ip; assay type: ADME, organism-based; details: in vivo
How it was run: (§2)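 Intraperitoneal dosing was 5 mg/kg, referenced to 1 mg/kg i.v., both in 5% DMSO/50% PEG400/45% saline, in male and female ICR mice. Plasma was sampled from 5 min to 24 h and measured by HPLC-MS/MS.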

[5] = Bioavailability in male ICR mouse measured from AUC (0 to infinity) at 5 mg/kg, ip; assay type: ADME, organism-based; details: in vivo; how it was run: as §2
[6] = Oral bioavailability in female ICR mouse measured from AUC (0 to infinity) at 5 mg/kg; assay type: ADME, organism-based; details: in vivo
How it was run: (§3)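 Oral 5 mg/kg (10% NMP/60% PEG400/30% saline, after 10-15 h fast) was compared with 1 mg/kg i.v. (5% DMSO/50% PEG400/45% saline) in male and female ICR mice. Plasma from 5 min to 24 h was measured by HPLC-MS/MS.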

[7] = Oral bioavailability in male ICR mouse measured from AUC (0 to infinity) at 5 mg/kg; assay type: ADME, organism-based; details: in vivo; how it was run: as §3
[8] = tested on: Mus musculus; test: Bioavailability in female ICR mouse measured from AUC (0 to t) at 5 mg/kg, ip; assay type: ADME, organism-based; details: in vivo; how it was run: as §2
[9] = tested on: Mus musculus; test: Bioavailability in male ICR mouse measured from AUC (0 to t) at 5 mg/kg, ip; assay type: ADME, organism-based; details: in vivo; how it was run: as §2
[10] = Oral bioavailability in female ICR mouse measured from AUC (0 to t) at 5 mg/kg; assay type: ADME, organism-based; details: in vivo; how it was run: as §3
[11] = Oral bioavailability in male ICR mouse measured from AUC (0 to t) at 5 mg/kg; assay type: ADME, organism-based; details: in vivo; how it was run: as §3
[12] = Mean residence time (0 to infinity) in female ICR mouse at 5 mg/kg, ip; assay type: ADME, organism-based; design: dose 5 mg/kg, route intraperitoneal; details: in vivo; how it was run: as §1
[13] = Mean residence time (0 to infinity) in male ICR mouse at 5 mg/kg, ip; assay type: ADME, organism-based; design: dose 5 mg/kg, route intraperitoneal; details: in vivo; how it was run: as §1
[14] = Mean residence time (0 to infinity) in female ICR mouse at 5 mg/kg, po; assay type: ADME, organism-based; design: dose 5 mg/kg, route oral; details: in vivo
How it was run: (§4)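 Oral gavage at 5 mg/kg in 10% NMP/60% PEG400/30% saline to overnight-fasted (10-15 h) male and female ICR mice (18.2-26.0 g). Blood was taken by cardiac puncture after CO2 euthanasia at 5, 15, 30 min and 1, 2, 4, 8, 24 h.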

[15] = Mean residence time (0 to infinity) in male ICR mouse at 5 mg/kg, po; assay type: ADME, organism-based; design: dose 5 mg/kg, route oral; details: in vivo; how it was run: as §4
[16] = Mean residence time (0 to infinity) in male ICR mouse at 1 mg/kg, iv; assay type: ADME, organism-based; design: dose 1 mg/kg, route intravenous; details: in vivo
How it was run: (§5)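 Single 1 mg/kg i.v. injection to male and female ICR mice (18.2-26.0 g) in 5% DMSO/50% PEG400/45% saline. Blood was taken by cardiac puncture after CO2 euthanasia at 5, 15, 30 min and 1, 2, 4, 8, 24 h post dose.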

[17] = Mean residence time (0 to infinity) in female ICR mouse at 1 mg/kg, iv; assay type: ADME, organism-based; design: dose 1 mg/kg, route intravenous; details: in vivo; how it was run: as §5
[18] = Clearance in female ICR mouse at 1 mg/kg, iv; assay type: ADME, organism-based; design: dose 1 mg/kg, route intravenous; details: in vivo; how it was run: as §5
[19] = Apparent volume of distribution in female ICR mouse at 1 mg/kg, iv; assay type: ADME, organism-based; design: dose 1 mg/kg, route intravenous; details: in vivo, read-out: Vz; how it was run: as §5
[20] = Clearance in male ICR mouse at 1 mg/kg, iv; assay type: ADME, organism-based; design: dose 1 mg/kg, route intravenous; details: in vivo; how it was run: as §5
[21] = Apparent volume of distribution in male ICR mouse at 1 mg/kg, iv; assay type: ADME, organism-based; design: dose 1 mg/kg, route intravenous; details: in vivo, read-out: Vz; how it was run: as §5
[22] = AUC (0 to infinity) in female ICR mouse at 5 mg/kg, ip; assay type: ADME, organism-based; design: time infinity, dose 5 mg/kg, route intraperitoneal; details: plasma; how it was run: as §1
[23] = AUC (0 to infinity) in female ICR mouse at 5 mg/kg, po; assay type: ADME, organism-based; design: time infinity, dose 5 mg/kg, route oral; details: plasma; how it was run: as §4
[24] = AUC (0 to infinity) in male ICR mouse at 5 mg/kg, ip; assay type: ADME, organism-based; design: time infinity, dose 5 mg/kg, route intraperitoneal; details: plasma; how it was run: as §1
[25] = AUC (0 to infinity) in female ICR mouse at 1 mg/kg, iv; assay type: ADME, organism-based; design: time infinity, dose 1 mg/kg, route intravenous; details: plasma; how it was run: as §5
[26] = AUC (0 to infinity) in male ICR mouse at 5 mg/kg, po; assay type: ADME, organism-based; design: time infinity, dose 5 mg/kg, route oral; details: plasma; how it was run: as §4
[27] = AUC (0 to infinity) in male ICR mouse at 1 mg/kg, iv; assay type: ADME, organism-based; design: time infinity, dose 1 mg/kg, route intravenous; details: plasma; how it was run: as §5
[28] = AUC (0 to t) in female ICR mouse at 5 mg/kg, ip; assay type: ADME, organism-based; design: dose 5 mg/kg, route intraperitoneal; details: plasma; how it was run: as §1
[29] = AUC (0 to t) in female ICR mouse at 5 mg/kg, po; assay type: ADME, organism-based; design: dose 5 mg/kg, route oral; details: plasma; how it was run: as §4
[30] = AUC (0 to t) in male ICR mouse at 5 mg/kg, ip; assay type: ADME, organism-based; design: dose 5 mg/kg, route intraperitoneal; details: plasma; how it was run: as §1
[31] = AUC (0 to t) in male ICR mouse at 1 mg/kg, iv; assay type: ADME, organism-based; design: dose 1 mg/kg, route intravenous; details: plasma; how it was run: as §5
[32] = AUC (0 to t) in female ICR mouse at 1 mg/kg, iv; assay type: ADME, organism-based; design: dose 1 mg/kg, route intravenous; details: plasma; how it was run: as §5
[33] = AUC (0 to t) in male ICR mouse at 5 mg/kg, po; assay type: ADME, organism-based; design: dose 5 mg/kg, route oral; details: plasma; how it was run: as §4
[34] = Cmax in male ICR mouse at 5 mg/kg, ip; assay type: ADME, organism-based; design: dose 5 mg/kg, route intraperitoneal; details: in vivo; how it was run: as §1
[35] = Cmax in female ICR mouse at 5 mg/kg, po; assay type: ADME, organism-based; design: dose 5 mg/kg, route oral; details: in vivo; how it was run: as §4
[36] = Cmax in male ICR mouse at 5 mg/kg, po; assay type: ADME, organism-based; design: dose 5 mg/kg, route oral; details: in vivo; how it was run: as §4
[37] = Cmax in female ICR mouse at 1 mg/kg, iv; assay type: ADME, organism-based; design: dose 1 mg/kg, route intravenous; details: in vivo; how it was run: as §5
[38] = Cmax in male ICR mouse at 1 mg/kg, iv; assay type: ADME, organism-based; design: dose 1 mg/kg, route intravenous; details: in vivo; how it was run: as §5
[39] = Tmax in female ICR mouse at 5 mg/kg, ip; assay type: ADME, organism-based; design: dose 5 mg/kg, route intraperitoneal; details: in vivo; how it was run: as §1
[40] = Tmax in male ICR mouse at 5 mg/kg, ip; assay type: ADME, organism-based; design: dose 5 mg/kg, route intraperitoneal; details: in vivo; how it was run: as §1
[41] = Tmax in female ICR mouse at 5 mg/kg, po; assay type: ADME, organism-based; design: dose 5 mg/kg, route oral; details: in vivo; how it was run: as §4
[42] = Tmax in male ICR mouse at 5 mg/kg, po; assay type: ADME, organism-based; design: dose 5 mg/kg, route oral; details: in vivo
How it was run: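 Male and female ICR mice (18.2-26.0 g), fasted overnight (10-15 h) before oral dosing; single gavage at 5 mg/kg in 10% NMP, 60% PEG400, 30% saline. Blood taken by cardiac puncture after CO2 euthanasia at 5, 15, 30 min and 1, 2, 4, 8, 24 h. Heparinised plasma assayed by HPLC-MS/MS. Tmax is the time to reach Cmax.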

[43] = Tmax in female ICR mouse at 1 mg/kg, iv; assay type: ADME, organism-based; design: dose 1 mg/kg, route intravenous; details: in vivo; how it was run: as §5
[44] = Half life in female ICR mouse at 5 mg/kg, ip; assay type: ADME, organism-based; design: dose 5 mg/kg, route intraperitoneal; details: in vivo; how it was run: as §1
[45] = Tmax in male ICR mouse at 1 mg/kg, iv; assay type: ADME, organism-based; design: dose 1 mg/kg, route intravenous; details: in vivo; how it was run: as §5
[46] = Half life in female ICR mouse at 5 mg/kg, po; assay type: ADME, organism-based; design: dose 5 mg/kg, route oral; details: in vivo; how it was run: as §4
[47] = Half life in male ICR mouse at 5 mg/kg, ip; assay type: ADME, organism-based; design: dose 5 mg/kg, route intraperitoneal; details: in vivo; how it was run: as §1
[48] = Half life in male ICR mouse at 5 mg/kg, po; assay type: ADME, organism-based; design: dose 5 mg/kg, route oral; details: in vivo; how it was run: as §4
[49] = Half life in female ICR mouse at 1 mg/kg, iv; assay type: ADME, organism-based; design: dose 1 mg/kg, route intravenous; details: in vivo; how it was run: as §5

Sequence of Poly [ADP-ribose] polymerase 1 (Homo sapiens) (P09874 whole entry): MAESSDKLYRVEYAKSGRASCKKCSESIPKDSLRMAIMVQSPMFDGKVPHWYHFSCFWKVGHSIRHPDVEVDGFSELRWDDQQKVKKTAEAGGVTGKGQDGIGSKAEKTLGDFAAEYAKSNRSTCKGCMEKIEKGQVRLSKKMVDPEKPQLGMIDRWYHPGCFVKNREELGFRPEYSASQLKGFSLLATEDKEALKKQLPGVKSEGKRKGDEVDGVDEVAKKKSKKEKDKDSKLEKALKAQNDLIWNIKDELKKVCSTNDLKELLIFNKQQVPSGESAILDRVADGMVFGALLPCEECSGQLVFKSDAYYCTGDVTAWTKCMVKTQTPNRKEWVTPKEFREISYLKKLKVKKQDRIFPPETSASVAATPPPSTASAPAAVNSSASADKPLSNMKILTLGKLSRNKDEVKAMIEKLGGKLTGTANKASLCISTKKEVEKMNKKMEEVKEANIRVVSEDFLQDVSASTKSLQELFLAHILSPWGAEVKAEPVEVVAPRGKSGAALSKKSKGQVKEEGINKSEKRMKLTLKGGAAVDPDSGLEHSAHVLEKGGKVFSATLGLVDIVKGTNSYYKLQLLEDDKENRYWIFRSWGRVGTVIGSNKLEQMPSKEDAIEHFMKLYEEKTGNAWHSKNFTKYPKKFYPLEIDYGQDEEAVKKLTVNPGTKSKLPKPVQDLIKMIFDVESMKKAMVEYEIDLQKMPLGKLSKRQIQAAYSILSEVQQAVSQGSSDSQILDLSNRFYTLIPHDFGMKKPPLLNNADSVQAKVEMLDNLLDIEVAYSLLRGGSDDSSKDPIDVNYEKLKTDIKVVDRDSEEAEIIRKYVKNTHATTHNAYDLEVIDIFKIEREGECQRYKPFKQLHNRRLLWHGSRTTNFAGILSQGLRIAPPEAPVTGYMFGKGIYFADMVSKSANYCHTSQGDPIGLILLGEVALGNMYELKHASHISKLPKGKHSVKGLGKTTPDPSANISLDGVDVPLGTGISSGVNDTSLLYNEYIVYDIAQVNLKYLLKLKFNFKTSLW
Sequence of Cytochrome P450 3A4 (P08684 whole entry): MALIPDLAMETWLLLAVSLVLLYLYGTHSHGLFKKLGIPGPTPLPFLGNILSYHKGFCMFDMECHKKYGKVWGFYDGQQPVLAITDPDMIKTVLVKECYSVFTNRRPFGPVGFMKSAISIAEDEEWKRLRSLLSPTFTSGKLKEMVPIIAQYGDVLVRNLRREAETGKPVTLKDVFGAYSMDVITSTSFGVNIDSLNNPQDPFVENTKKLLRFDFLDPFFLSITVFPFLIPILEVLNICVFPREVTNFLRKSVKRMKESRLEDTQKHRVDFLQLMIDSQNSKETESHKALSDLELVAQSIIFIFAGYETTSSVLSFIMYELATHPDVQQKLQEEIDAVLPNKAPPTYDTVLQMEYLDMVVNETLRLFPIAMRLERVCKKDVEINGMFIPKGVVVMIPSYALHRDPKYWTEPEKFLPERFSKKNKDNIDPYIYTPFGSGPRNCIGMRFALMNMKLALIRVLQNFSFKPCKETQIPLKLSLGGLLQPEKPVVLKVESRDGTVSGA

## CS(=O)(=O)c1ccc(-c2nnc(/C=C/c3nnc(-c4ccc(C#N)cc4)o3)n2-c2ccccc2Cl)nc1
[1]
  IC50: > 25 µM
[2]
  Cmax: 2660 ng/mL
[3]
  inhibition: inactive
[4]
  bioavailability: 122%
[5]
  bioavailability: 133%
[6]
  bioavailability: 59%
[7]
  bioavailability: 99%
[8]
  F: 152%
[9]
  F: 157%
[10]
  bioavailability: 72.7%
[11]
  bioavailability: 116%
[12]
  MRT inf: 4.6 h
[13]
  MRT inf: 4.8 h
[14]
  MRT inf: 5.1 h
[15]
  MRT inf: 5.1 h
[16]
  MRT inf: 4.1 h
[17]
  MRT inf: 4.8 h
[18]
  clearance: 7.17 mL/min/kg
[19]
  Vd: 2.2 L/kg
[20]
  clearance: 10 mL/min/kg
[21]
  Vd: 2.7 L/kg
[22]
  AUC(0-inf): 14100 ng·h/mL
[23]
  AUC(0-inf): 6750 ng·h/mL
[24]
  AUC(0-inf): 11200 ng·h/mL
[25]
  AUC(0-inf): 2300 ng·h/mL
[26]
  AUC(0-inf): 8270 ng·h/mL
[27]
  AUC(0-inf): 1680 ng·h/mL
[28]
  AUC(0-t): 14100 ng·h/mL
[29]
  AUC(0-t): 6740 ng·h/mL
[30]
  AUC(0-t): 11200 ng·h/mL
[31]
  AUC(0-t): 1420 ng·h/mL
[32]
  AUC(0-t): 1850 ng·h/mL
[33]
  AUC(0-t): 8250 ng·h/mL
[34]
  Cmax: 2360 ng/mL
[35]
  Cmax: 871 ng/mL
[36]
  Cmax: 967 ng/mL
[37]
  Cmax: 462 ng/mL
[38]
  Cmax: 434 ng/mL
[39]
  Tmax: 0.5 h
[40]
  Tmax: 0.5 h
[41]
  Tmax: 2 h
[42]
  Tmax: 0.25 h
[43]
  Tmax: 0.5 h
[44]
  half-life: 2.73 h
[45]
  Tmax: 0.25 h
[46]
  half-life: 2.63 h
[47]
  half-life: 2.89 h
[48]
  half-life: 2.6 h
[49]
  half-life: 3.46 h
